Published values from different studies.
LATS2: Serine/threonine-protein kinase LATS2 (LATS2, Homo sapiens, UniProt Q9NRM7)
ESR2: Estrogen receptor beta (ESR2, Homo sapiens, UniProt Q92731)
MME: Neprilysin (MME, Homo sapiens, UniProt P08473)

| Compound | target | assay | setting | quantity | value |
| --- | --- | --- | --- | --- | --- |
| CCN(CC)CCCC[C@H](NC(=O)[C@H](CC(C)C)NC(=O)[C@H](C)NC(=O)[C@H](Cc1ccccc1)NC(=O)c1ccc(C(C)(C)C)cc1)C(=O)N[C@@H](CO)C(=O)OC | Histone-lysine N-methyltransferase ASH1L (ASH1L, Homo sapiens, UniProt Q9NR48) | thermal stability, DSF | 25 µM | ΔTm | -0.39 °C |
| COc1cc(Nc2ncc(F)c(Nc3ccc4c(n3)NC(=O)C(C)(C)O4)n2)cc(OC)c1OC | LATS2 | binding, competition with immobilised ligand | 10 µM | inhibition | 100% |
| C#Cc1n[nH]c2c(-c3cn([C@@H](C)c4ccccn4)c(=O)[nH]c3=O)cc(F)cc12 | Proto-oncogene tyrosine-protein kinase receptor Ret (RET, Homo sapiens, UniProt P07949, V804L) | enzyme activity, inhibitor | 0.1 µM | inhibition | 4.5% |
| Nc1ncc(-c2nc(N3CCOCC3)nc(N3CCOCC3)n2)c(C(F)F)n1 | Citron Rho-interacting kinase (CIT, Homo sapiens, UniProt O14578) | binding, competition with immobilised ligand | 10 µM | remaining binding | 91% |
| C#Cc1n[nH]c2c(-c3cn([C@@H](C)c4ccccc4)c(=O)[nH]c3=O)cc(F)cc12 | Tyrosine-protein kinase JAK2 (JAK2, Homo sapiens, UniProt O60674) | enzyme activity, inhibitor | 0.1 µM | inhibition | -3% |
| C[C@H](C(=O)N[C@H]1COc2ccccc2[C@@H]1S(C)(=O)=O)c1ccc(F)cc1 | ESR2 | enzyme activity, inhibitor | 10 µM | inhibition | 3% |
| Cc1ncc(C)n2nc(/C=C/c3nc(N4CCCC4)cc(N4CCOCC4)n3)nc12 | MME | enzyme activity, inhibitor | 10 µM | inhibition | -13% |
| c1ccc(C(NCCNC(c2ccccc2)c2ccccc2)c2ccccc2)cc1 | ESR2 | enzyme activity, inhibitor | 10 µM | inhibition | 14% |
| O=C(Nc1cccnn1)N1CCN([C@@H]2CCOc3cc(C(F)(F)F)ccc32)CC1 | MME | enzyme activity, inhibitor | 20 µM | inhibition | 3% |
| Cc1sc2c(c1C)C(c1ccc(Cl)cc1)=N[C@@H](CC(=O)OC(C)(C)C)c1nnc(C)n1-2 | Stimulator of interferon genes protein (STING1, Homo sapiens, UniProt Q86WV6, H232R) | thermal stability, DSF | 200 µM | ΔTm | -1.58 °C |
| COc1ncccc1-c1cnn2ccc(N3CCN(C(=O)OC(C)C)CC3)nc12 | Phosphatidylinositol 5-phosphate 4-kinase type-2 gamma (PIP4K2C, Homo sapiens, UniProt Q8TBX8) | binding, competition with immobilised ligand | 1 µM | remaining binding | 9.5% |
| Cc1nn(C)cc1-c1nc2c(N3CCN(Cc4ccc(Cl)cc4)CC3)c(Cl)cnc2[nH]1 | LATS2 | binding, competition with immobilised ligand | 1 µM | remaining binding | 77% |
